Results reported in ChEMBL document CHEMBL1127038 (J Med Chem, 1993).

Assays:
[1] = species: Cavia porcellus; test: Nagative chronotropic activity was expressed as percent changes in atrial rate on guinea pig spontaneously beating isolated right atrium at 10 e-5 M; format: functional, Cardiac atrium
[2] = species: Cavia porcellus; test: Nagative inotropic activity was expressed as percent changes in developed tension in isolated guinea pig left atrium at 10 e-5 M; format: functional, Cardiac atrium
Method in brief: (§1)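 Isolated guinea pig left atrium, electrically driven at 1 Hz. Developed tension measured at 10⁻⁵ M and given as percent change from control, mean ±SEM, n = 5-6.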

[3] = species: Cavia porcellus; test: Negative chronotropic activity was calculated from log concentration/response curves; format: functional
[4] = species: Cavia porcellus; test: Negative inotropic activity was calculated from log concentration/response curves; format: functional
Method in brief: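 Guinea pig left atrium driven at 1 Hz; decrease in developed tension measured. Potency is from log concentration/response curves by Litchfield–Wilcoxon probit analysis, n = 6-8.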

[5] = species: Cavia porcellus; test: Inhibition concentration of vasodilation was calculated from log concentration/response curves; format: functional
Method in brief: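 K⁺-depolarized guinea pig aortic strips, calcium-induced contraction. Potency is from log concentration/response curves by Litchfield–Wilcoxon probit analysis, n = 6-8.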

[6] = species: Cavia porcellus; test: Percent inhibition of calcium-induced contraction on K+ -depolarized guinea pig aortic strips at 10 e-4 M; format: functional, Aorta
Method in brief: (§2)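 Guinea pig aortic strips depolarized with K⁺ and contracted by calcium. Inhibition of the calcium-induced contraction measured at 10⁻⁴ M, mean ±SEM, n = 6-7.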

[7] = species: Cavia porcellus; test: Nagative chronotropic activity was expressed as percent changes in atrial rate on guinea pig spontaneously beating isolated right atrium at 10E-5 M; format: functional, Cardiac atrium
[8] = species: Cavia porcellus; test: Nagative inotropic activity was expressed as percent changes in developed tension in isolated guinea pig left atrium at 10E-5 M; format: functional, Cardiac atrium; method in brief: as §1
[9] = species: Cavia porcellus; test: Percent inhibition of calcium-induced contraction on K+ -depolarized guinea pig aortic strips at 10E-4 M; format: functional, Aorta; method in brief: as §2

For `COc1ccc(CCN(C)CCCC(C#N)(c2ccc(OC)c(OC)c2)C(C)C)cc1OC` (stereo not drawn), the Change [1] was 94%, the Change [2] was 84% and the ED30 [3] was 0.07 µM. The ED50 [4] was 0.61 µM and the IC50 ([5]; Cavia porcellus) was 0.38 µM.

`COc1ccc(CCN(C)C2CCCC(C(C#N)(c3ccc(OC)c(OC)c3)C(C)C)C2)cc1OC` (stereo in doubt; 2a) gave a Change [1] of 78%, a Change [2] of 84% and an ED30 [3] of 0.075 µM. The ED50 [4] was 0.1 µM and the Inhibition [6] was 37%.

Compound `COc1ccc(CCN(C)C2CCCC(C(C#N)(c3ccc(OC)c(OC)c3)C(C)C)C2)cc1OC` (stereo in doubt; 2b) has a Change [1] of 93%, a Change [2] of 75% and an ED30 [3] of 0.23 µM. It also gave an ED50 [4] of 1.3 µM and an Inhibition [6] of 30%.

`COc1ccc(CCN(C)C2CCCC(C(C#N)(c3ccc(OC)c(OC)c3)C(C)C)C2)cc1OC` (stereo in doubt; 2c) showed a Change [1] of 89%, a Change [2] of 86% and an ED30 [3] of 1.3 µM. The ED50 [4] was 0.06 µM, the IC50 [5] was 18 µM and the Inhibition [6] was 49%.

In the case of `COc1ccc(CCN(C)C2CCCC(C(C#N)(c3ccc(OC)c(OC)c3)C(C)C)C2)cc1OC` (stereo in doubt; 2d), the Change [1] is reported as 75%, the Change [2] is reported as 74% and the ED30 [3] is reported as 0.42 µM. The ED50 [4] was 0.2 µM, the IC50 ([5]; Cavia porcellus) was 10 µM and the Inhibition [6] was 58%.

In the case of `COc1ccc(CCNC2CCCC(C(C#N)(c3ccc(OC)c(OC)c3)C(C)C)C2)cc1OC` (stereo in doubt; 7a), the Change [7] is reported as 78%, the Change [8] is reported as 82% and the ED30 [3] is reported as 2.4 µM. For the same compound, the ED50 [4] was 0.9 µM, the IC50 [5] was 17 µM and the Inhibition [9] was 62%.

With `COc1ccc(CCNC2CCCC(C(C#N)(c3ccc(OC)c(OC)c3)C(C)C)C2)cc1OC` (stereo in doubt; 7b) the Change [7] was 66%, the Change [8] was 74% and the ED30 [3] was 0.06 µM. For the same compound, the ED50 [4] was 0.11 µM and the Inhibition [9] was 35%.

`COc1ccc(CCNC2CCCC(C(C#N)(c3ccc(OC)c(OC)c3)C(C)C)C2)cc1OC` (stereo in doubt; 7c) showed a Change [7] of 64%, a Change [8] of 70% and an ED30 [3] of 1.4 µM. For the same compound, the ED50 [4] was 0.66 µM and the Inhibition [9] was 40%.

Work on `COc1ccc(CCNC2CCCC(C(C#N)(c3ccc(OC)c(OC)c3)C(C)C)C2)cc1OC` (stereo in doubt; 7d) yielded a Change [7] of 84%, a Change [8] of 83% and an ED30 [3] of 0.37 µM. The ED50 [4] was 1.1 µM and the Inhibition [9] was 56%.
